The list is not random: actives were taken first. Their share in the collection is about 2.1%.
proKLK7 act – proKLK7 zymogen activators, primary screen, biochemical, fluorescence intensity; Kallikrein-7 (Homo sapiens), P49862; purified proKLK7, EDANS-DABCYL substrate fluorescence; 100% is mature enzyme control, 0% vehicle; activation, % at 7 µM; 0.9% of 370,000 active; AID 652039, 2013;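 active means activation above the mean of all tested compounds plus 3 SD, computed per campaign excluding outliers beyond control limits, cut at about 13% in these data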
MEX-5 binding – MEX-5 zinc finger RNA-binding disruptors – biochemical, C. elegans, fluorescence polarization, MLPCN library, primary screen; 0.38% of 300,000 active; activity score (negative = inhibition of binding), % at 10 µM; AID 1832, 2009; Zinc finger protein mex-5 (Caenorhabditis elegans), Q9XUB2; MEX-5/FITC-TCR2 RNA binding; hits give low values;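 active means inhibition past about -25% in most replicates, and total fluorescence under double the plate's negative control median, limit read from the data; inconclusive means replicates evenly split on the limit, or fluorescence at least double controls; inactive means too little inhibition in most replicates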;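 further: 0% = DMSO and -100% = 5 µM competing unlabeled TCR2 RNA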
Runt-CBFb FRET – inhibitors of RUNX1 Runt–CBFb binding, primary screen, biochemical, FRET, Cerulean-Runt, Venus-CBFb, uHTS; Runt-related transcription factor 1 (Homo sapiens) + Core-binding factor subunit beta …; Cerulean-Runt/Venus-CBFb FRET ratio 530/480, 1 h; inhibition, % at 20 µM; 0.46% of 220,000 active; AID 1496, 2009;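 active means inhibition over about 50% at 20 µM in the single-dose screen, limit read from the data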;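 further: 0% = DMSO wells and 100% = excess unlabeled CBFb competitor control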
Target sequence (Q01196 whole entry, looked up): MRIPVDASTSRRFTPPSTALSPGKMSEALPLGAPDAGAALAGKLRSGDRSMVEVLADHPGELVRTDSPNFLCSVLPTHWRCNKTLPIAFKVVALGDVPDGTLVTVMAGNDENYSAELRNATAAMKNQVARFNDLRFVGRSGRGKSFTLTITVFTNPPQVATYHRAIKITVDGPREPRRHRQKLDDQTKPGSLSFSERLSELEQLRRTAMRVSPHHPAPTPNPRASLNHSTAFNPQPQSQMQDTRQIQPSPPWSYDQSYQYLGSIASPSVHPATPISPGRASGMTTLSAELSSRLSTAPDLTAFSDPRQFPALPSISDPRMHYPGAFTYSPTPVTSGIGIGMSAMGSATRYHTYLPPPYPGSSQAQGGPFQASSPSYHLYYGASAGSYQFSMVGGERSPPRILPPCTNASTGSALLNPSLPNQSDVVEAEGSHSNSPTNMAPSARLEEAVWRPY
Target sequence (Q13951 whole entry, looked up): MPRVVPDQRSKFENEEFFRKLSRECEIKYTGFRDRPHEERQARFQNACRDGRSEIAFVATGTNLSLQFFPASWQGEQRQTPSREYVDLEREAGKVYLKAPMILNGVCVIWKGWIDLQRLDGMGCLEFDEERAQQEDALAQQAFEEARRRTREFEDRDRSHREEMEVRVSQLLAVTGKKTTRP
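Buffer or medium: Tris pH 7.5 buffer with BSA. Assay system: Cerulean-labeled Runt domain protein. Amount: each fluorescent fusion protein 100 nM. Read-out basis: loss of energy transfer signal. Incubation: 1 h compound exposure, room temperature. Probe or stimulus: Venus-CBFb binding partner, 100 nM. Detection: FRET, excitation 422 nm, emission at 530 and 480 nm.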
RanGTP-Imp inh – inhibitors of RanGTP-importin-beta interaction, primary screen, biochemical, FRET, CFP-Ran, YFP-importin-beta, homogeneous; Ran GTPase (GTP-bound) - importin-beta complex; 1.1% of 300,000 active; AID 2216, 2009; cell-free CFP-Ran/YFP-importin-beta FRET ratio; inhibition, % (no concentration beside the values);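 active means more than half of the replicate wells show a fall in the fluorescence ratio signal beyond about 16%, limit read from the data, passing the limit was not always enough; inconclusive means exactly half of the replicate wells pass the set limit; inactive means fewer than half of replicates pass the limit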;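 further: 0% = DMSO wells and 100% = Ran loaded with GDP instead of GTP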
Runt-SMMHC FRET – inhibitors of RUNX1 Runt–CBFb-SMMHC binding, primary screen, biochemical, FRET, Cerulean-Runt, Venus-CBFb-SMMHC, uHTS; 0.74% of 220,000 active; AID 1434, 2008; Runt-related transcription factor 1 (Homo sapiens) + Core-binding factor subunit beta …; inhibition, % at 20 µM; Cerulean-Runt/Venus-CBFb-SMMHC FRET ratio 530/480, 1 h;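 active means mean inhibition across duplicate retests at 20 µM reaching about 50%, limit read from the data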;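 further: 0% = DMSO wells and 100% = wells with excess untagged CBFb-SMMHC; inhibitors lower the FRET ratio by blocking Runt binding to CBFb-SMMHC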
Active calls of the source: *; ? = inconclusive; · = no result given.

SMILES	proKLK7 act	MEX-5 binding	Runt-CBFb FRET	RanGTP-Imp inh	Runt-SMMHC FRET
O=C(c1cccc(Cl)c1)N1CCN(S(=O)(=O)c2ccc(Cl)s2)CC1	0	·	·	·	·
CCCC(=O)Nc1nn(CCC)c2nc3ccccc3cc12	1	1	8	8	4
O=C(N/N=C/c1sc(=O)[nH]c1-[n+]1ccccc1)c1ccccc1[O-]	1	-23	2	-4	-13
CC(C)Sc1nc(N)c2c3c(sc2n1)CN(C)CC3	0	1	13	21*	29
c1ccc(Cn2c(SC3CCCCC3)nnc2-c2cccnc2)cc1	0	·	·	·	·
Cc1cc(C)c(/C=C(\C#N)S(=O)(=O)c2ccccc2)[nH]1	-2	-3	-10	-2	1
CC(C)(C)c1ccccc1NC(=S)NC1CCCCC1	0	0	-2	83*	-3
O=C(CCN1C(=O)/C(=C\c2cccs2)SC1=S)NC1=NCCS1	0	-1	-1	4	0
O=C(Nc1cccc(Cl)c1)c1cc2c(=O)n3ccccc3nc2s1	-1	1	·	91*	·
O=C1c2ccccc2C(c2nnnn2-c2ccc3c(c2)OCCO3)N1CCCN1CCOCC1 (configuration not stated)	1	·	·	·	·
COc1ccc(C2C3=C(CC(C)(C)CC3=O)Nc3c2c(=O)[nH]c(=O)n3Cc2ccccc2)cc1 (configuration not stated)	-16	4	102*	84*	40
CCN(CC)C(=O)CC[C@@H]1CC[C@]2(CCCN(Cc3ccncc3)C2)O1	0	·	·	·	·
OC(Cc1ccncc1)c1ccccc1Cl (configuration not stated)	0	·	·	·	·
O=C(CCC1N=C2c3ccccc3N=C(SCc3ccc(Cl)cc3)N2C1=O)NCc1ccco1 (configuration not stated)	1	-1	-3	27*	0
N#CC(C(=O)NCc1ccccc1)c1nc2ccccc2nc1N1CCCC1 (configuration not stated)	-14	-97*	32	35*	66*
CCNC(=O)/C(C#N)=C/c1c(N2CCN(Cc3ccc4c(c3)OCO4)CC2)nc2c(C)cccn2c1=O	4	1	50*	9	63*
Cc1cc(C)n(-c2nc3ccccc3nc2Nc2ccc3[nH]c(=O)[nH]c3c2)n1	0	-3	-3	32*	-8
CC1(C)CC(=O)C2=C(C1)Nc1ccccc1NC2	-64	0	-28	-10	87*
Cc1cc(O)c2c(c1)C(=O)c1cccc(O)c1C2=O	0	·	7	·	-29
COC(=O)C1Sc2[nH]c(=O)sc2C2c3ccccc3OC(=O)C12 (configuration not stated)	0	-1	17	60*	-4
Cc1ccc(C(=O)Cn2nnc3ccccc32)cc1[N+](=O)[O-]	0	0	1	1	3
COc1ccc(-n2c(NC(=O)c3ccco3)c(C#N)c3nc4ccccc4nc32)cc1	5	-4	-2	128*	-3
COc1ccc(N=Cc2cc3c(cc2O)OC(N)=C(C#N)C3c2ccccc2)cc1 (configuration not stated)	-14	?	49	10	88*
CC(=O)C1=C(c2cccc([N+](=O)[O-])c2)N(C(C)=O)n2c(C)nnc2S1	0	-47*	26	3	2
CCCn1nc(NC(=O)c2ccco2)c2cc3ccccc3nc21	2	-2	15	46*	58
SMILES	proKLK7 act	MEX-5 binding	Runt-CBFb FRET	RanGTP-Imp inh	Runt-SMMHC FRET
Cc1ccc(S(=O)(=O)N2CCOCC2)cc1C(=O)N1CCN(S(=O)(=O)c2cccs2)CC1	0	0	2	0	-1
CCCCCOC(=O)c1c(N)n(CCOC)c2nc3ccccc3nc12	-19	1	36	6	114*
Nc1nc(Cl)cc(-c2ccccc2)n1	0	0	-1	0	-2
O=C(O)C1Sc2[nH]c(=O)sc2C2c3ccc(O)cc3OC(=O)C12 (configuration not stated)	-2	?	20	·	87*
CCN(CC)c1ccc2cc(S(=O)(=O)c3ccc(C)cc3)c(=O)oc2c1	0	-77*	4	137*	79*
Cc1cccc2cc3c(NC(=O)c4ccccn4)nn(C)c3nc12	-1	-4	57*	35*	86
COc1ccc(C2CC(c3ccccc3)=NN2c2ccc(/C=N/NC(=O)c3ccncc3)cc2)cc1 (configuration not stated)	0	-3	-112	19*	-248
CC(C)NC(=O)N(C)C[C@@H]1Oc2cc(Br)ccc2S(=O)(=O)N([C@@H](C)CO)C[C@H]1C	0	·	·	·	·
COCC1CCN(Cc2c(C(=O)N3CCN(C4CCCCC4)CC3)nc3ccccn23)C1 (configuration not stated)	1	-19	·	111*	·
Clc1ccc(-c2ccnc(-n3cccc3)n2)s1	-20	-4	13	2	68*
O=C(C(=O)N1CCN(C(=O)OCc2ccccc2)CC1)c1cccs1	1	·	·	·	·
CCCCN1C=C(C(=O)OC)C(c2ccccc2C(F)(F)F)C(C(=O)OC)=C1	-3	-2	67*	94*	62*
N#Cc1ccc(C(=O)NC23CC4CC(CC(C4)C2)C3)cc1	0	1	·	5	·
OCC(O)C(O)C(O)c1cnn(-c2ccccc2)n1 (configuration not stated)	-1	·	·	·	·
OCCNc1nc(-c2ccccc2)c2cc(Cl)ccc2n1	2	1	49	1	90*
COc1cccc(/C(O)=C/c2nc3ccc(C(=O)NCCc4cccc(C)c4)cc3[nH]c2=O)c1	1	-11	-4	43*	-54
CCCNc1c(F)c(F)c2c(C)c3ccccc3nc2c1F	-1	-29*	-4	-9	-22
NNC(=O)c1cc2c(s1)-c1cc(Cl)ccc1SC2	6	-2	-8	1	-18
Cc1ccc(-c2cc(-c3ccc(C)o3)nc(N)c2C#N)cc1	-8	-2	34	9	35
O=C(O)c1cccc(S(=O)(=O)Nc2ccc3[nH]c(=O)[nH]c3c2)c1	-3	-6	-2	16*	-16
O=C1/C(=C/N(C(=O)c2ccco2)c2ccc(Cl)cc2)Sc2ccccc21	·	1	21	10	75*
COc1ccc(C2=CC(c3ccco3)n3ncnc3N2)cc1 (configuration not stated)	·	·	-64	·	87*
CN1CCCN(C(=O)c2ccc(Br)s2)CC1	0	1	·	?	·
C#CCN1CC(N2CCN(CCO)CC2)CS1(=O)=O (configuration not stated)	1	·	·	·	·
O=c1oc2c(CN3CCCCC3)c(O)ccc2cc1-c1nc2ccccc2[nH]1	5	·	18	·	57*
